Assay results from ChEMBL document CHEMBL5512625, “Design, synthesis, and biological evaluation of first-in-class indomethacin-based PROTACs degrading SARS-CoV-2 main protease and with broad-spectrum antiviral activity” (Eur J Med Chem, 2024).
The source made the active and inactive calls. No cut-off for these calls is given here.

How the values were obtained:
Assay type in all cases: cell-based
[1] = target: von Hippel-Lindau disease tumor suppressor-SARS-Cov-2 polyprotein (Severe acute respiratory syndrome coronavirus 2, UniProt P40337+P0DTD1); experiment: (§1) PROTAC activity at human VHL/FLAG-nsp4-tagged SARS CoV-2 MPro overexpressed in HEK293T cells assessed as protein degradation pretreated for 2 hrs followed by viral protein transfection measured after 24 hrs by Western blot analysis
von Hippel-Lindau disease tumor suppressor-SARS-Cov-2 polyprotein, sequence (P40337 whole entry, other chains not shown): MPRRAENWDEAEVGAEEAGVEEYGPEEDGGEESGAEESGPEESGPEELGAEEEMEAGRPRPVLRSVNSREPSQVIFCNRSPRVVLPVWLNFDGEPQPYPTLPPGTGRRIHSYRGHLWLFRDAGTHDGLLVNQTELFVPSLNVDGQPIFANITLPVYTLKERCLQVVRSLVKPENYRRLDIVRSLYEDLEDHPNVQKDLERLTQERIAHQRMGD
Outline: (§2)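 293T cells pretreated 2 h with compound (1–25 µM) or 0.1% DMSO, then transfected with FLAG-nsp4-Mpro plasmid and kept 24 h with compound. Western blot for Mpro with β-actin loading control. Densitometry from 2–3 independent experiments; DC50 by nonlinear regression, plus % degradation at the top concentration.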

[2] = target: Replicase polyprotein 1ab (Severe acute respiratory syndrome coronavirus 2) (UniProt P0DTD1); experiment: Effect on catalytic activity of FLAG-nsp4-tagged SARS CoV-2 MPro overexpressed in HEK293T cells pretreated for 2 hrs followed by viral protein transfection measured after 24 hrs by Western blot analysis; conditions: time 26.0 hrs
Outline: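 293T cells pretreated 2 h, then transfected with FLAG-nsp4-Mpro plasmid and kept 24 h with compound. Western blot with anti-Mpro antibody reads cleavage: release of ~34 kDa mature Mpro versus the uncleaved upper band.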

[3] = target: Replicase polyprotein 1ab (Severe acute respiratory syndrome coronavirus 2) (UniProt P0DTD1); experiment: Effect on catalytic activity of FLAG-nsp4-tagged SARS CoV-2 MPro overexpressed in HEK293T cells by FRET assay
[4] = target: T1, von Hippel-Lindau disease tumor suppressor-SARS-Cov-2 polyprotein (Severe acute respiratory syndrome coronavirus 2) (UniProt P40337+P0DTD1); experiment: PROTAC activity at human VHL/FLAG-nsp4-tagged SARS CoV-2 MPro overexpressed in HEK293T cells assessed as protein degradation at 25 uM pretreated for 2 hrs followed by viral protein transfection measured after 24 hrs by Western blot analysis relative to control; conditions: time 26.0 hrs; outline: as §2
T1 sequence (P40337 whole entry, looked up, other chains not shown): as the sequence (P40337 whole entry, other chains not shown) above

[5] = target: T1, von Hippel-Lindau disease tumor suppressor-SARS-Cov-2 polyprotein (Severe acute respiratory syndrome coronavirus 2); experiment: PROTAC activity at human VHL/FLAG-nsp4-tagged SARS CoV-2 MPro overexpressed in HEK293T cells assessed as protein degradation at 25 uM pretreated for 2 hrs followed by viral protein transfection measured after 24 hrs in presence of VH298 by Western blot analysis; conditions: time 26.0 hrs
Outline: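 293T cells pretreated with compound at 25 µM, with or without 50 µM VHL inhibitor VH298. Cells then transfected to express FLAG-nsp4-Mpro and collected 24 h post-transfection. Mpro detected by Western blot, β-actin as loading control.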

[6] = target: T1, von Hippel-Lindau disease tumor suppressor-SARS-Cov-2 polyprotein (Severe acute respiratory syndrome coronavirus 2); experiment: PROTAC activity at human VHL/FLAG-nsp4-tagged SARS CoV-2 MPro overexpressed in HEK293T cells assessed as protein degradation at 25 uM pretreated for 2 hrs followed by viral protein transfection measured after 24 hrs by Western blot analysis; conditions: time 26.0 hrs; outline: as §2
[7] = target: T1, von Hippel-Lindau disease tumor suppressor-SARS-Cov-2 polyprotein (Severe acute respiratory syndrome coronavirus 2); experiment: as §1; conditions: time 26.0 hrs; outline: as §2

**Q.** Which results are given for COc1ccc2c(c1)c(CC(=O)N1CCN(CC(=O)N[C@H](C(=O)N3C[C@H](O)C[C@H]3C(=O)N[C@@H](C)c3ccc(-c4scnc4C)cc3)C(C)(C)C)CC1)c(C)n2C(=O)c1ccc(Cl)cc1?
**A.** DC50 [1]: 7.3 µM; Activity [2]: inactive; Activity [3]: inactive; Activity [4]: 72%; Activity [5]: inactive

**Q.** With COc1ccc2c(c1)c(CC(=O)NCCN1CCN(C(=O)CCC(=O)N[C@H](C(=O)N3C[C@@H](O)C[C@H]3C(=O)N[C@@H](C)c3ccc(-c4scnc4C)cc3)C(C)(C)C)CC1)c(C)n2C(=O)c1ccc(Cl)cc1 as the compound, how does the Activity [6] read?
**A.** inactive

**Q.** Which results are given for COc1ccc2c(c1)c(CC(=O)NCCCCCCC(=O)N[C@H](C(=O)N1C[C@H](O)C[C@H]1C(=O)N[C@@H](C)c1ccc(-c3scnc3C)cc1)C(C)(C)C)c(C)n2C(=O)c1ccc(Cl)cc1?
**A.** Activity [7]: Dose-Dependent Effect; Activity [2]: inactive; Activity [3]: inactive

**Q.** With COc1ccc2c(c1)c(CC(=O)NCCN1CCN(C(=O)CCC(=O)N[C@H](C(=O)N3C[C@H](O)C[C@H]3C(=O)N[C@@H](C)c3ccc(-c4scnc4C)cc3)C(C)(C)C)CC1)c(C)n2C(=O)c1ccc(Cl)cc1 as the compound, how does the DC50 [1] read?
**A.** 18.1 µM

**Q.** And the Activity [2]?
**A.** inactive

**Q.** What about the Activity [3] of the same compound?
**A.** inactive

**Q.** And the Activity [4]?
**A.** 67%

**Q.** What about the Activity [5] of the same compound?
**A.** inactive
